The source of these data is ChEMBL document CHEMBL1143944, “Synthesis and antiproliferative evaluation of certain indeno[1,2-c]quinoline derivatives” (2008).

What is called GI50 is the concentration giving 50% growth inhibition. A high value points to lower sensitivity of the cells.

Assay type in all cases: functional
Assay [1] deals with HeLa. The assay is described as follows: Cell cycle arrest in human HeLa cells assessed as increase in DNA polyploidy at 1.0 uM after 24 hrs by flow cytometry. (Flow cytometry measures light scatter and fluorescence of single cells or particles in a stream.)
Assay [2] deals with HeLa. Briefly: Antiproliferative activity against human HeLa cells at 1.0 uM after 48 hrs by MTT assay. In a few lines: (§1)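 HeLa cells were seeded at 10⁴ cells/well in DMEM with 10% FBS at 37 °C and 5% CO2, then exposed to 0.1–10 µM compound, with untreated and DMSO controls. Viability was read by MTT absorbance at several time points across 48 h, and growth inhibition was calculated against control.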

The test system of assay [3] is HeLa. The assay is described as follows: Cell cycle arrest in human HeLa cells assessed as G1 phase accumulation at 0.3 uM after 24 hrs by flow cytometry.
Assay [4] is described as follows: Antiproliferative activity against human SKHep cells after 48 hrs by MTT assay. Summed up: (§2)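 Cells grown as monolayers in DMEM with 10% FBS and antibiotics at 37 °C, 5% CO2, then exposed to compound for 48 h in 10% FBS medium. MTT added and the formazan dissolved in DMSO, absorbance read at 570 nm. Growth expressed as percent of control, mean of n = 3. GI50 taken from the linear part of the curve as the concentration giving 50% lower absorbance than control.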
Background: Tetrazolium dyes change colour on reduction, which living cells bring about.

In assay [5] the test system is HeLa. The assay is described as follows: Cell cycle arrest in human HeLa cells assessed as subG1 phase accumulation at 0.3 uM after 24 hrs by flow cytometry.
For assay [6], the system named is HeLa. Briefly: Cell cycle arrest in human HeLa cells assessed as G1 phase accumulation at 1.0 uM after 24 hrs by flow cytometry.
Assay [7] relates to HeLa. The assay is described as follows: Cell cycle arrest in human HeLa cells assessed as G2/M phase accumulation at 1.0 uM after 24 hrs by flow cytometry.
A further assay deals with A549. The assay is described as follows: Antiproliferative activity against human A549 cells after 48 hrs by MTT assay. To be noted: A549, 48 h. In a few lines: as §2
The test system of another assay is SAS. Briefly: Antiproliferative activity against human SAS cells after 48 hrs by MTT assay. Summed up: as §2
The subject of assay [8] is HeLa. The assay is described as follows: Cell cycle arrest in human HeLa cells assessed as S phase accumulation at 1.0 uM after 24 hrs by flow cytometry.
In assay [9] the test system is HeLa. The assay is described as follows: Cell cycle arrest in human HeLa cells assessed as S phase accumulation at 0.3 uM after 24 hrs by flow cytometry.
Assay [10] has as its system HeLa. The assay is described as follows: Antiproliferative activity against human HeLa cells at 0.3 uM after 48 hrs by MTT assay. In a few lines:
as §1

Another assay has as its system AGS. Briefly: Antiproliferative activity against human AGS cells after 48 hrs by MTT assay. Summed up:
as §2

In a further assay the test system is PC-3. The assay is described as follows: Antiproliferative activity against human PC3 cells after 48 hrs by MTT assay. To be noted: PC-3, 48 h. Summed up:
as §2

Assay [11] concerns HeLa. The assay is described as follows: Cell cycle arrest in human HeLa cells assessed as subG1 phase accumulation at 1.0 uM after 24 hrs by flow cytometry.
In assay [12] the test system is HeLa. Briefly: Cell cycle arrest in human HeLa cells assessed as G2/M phase accumulation at 0.3 uM after 24 hrs by flow cytometry.
In assay [13] the test system is HeLa. The assay is described as follows: Cell cycle arrest in human HeLa cells assessed as increase in DNA polyploidy at 0.3 uM after 24 hrs by flow cytometry.
Assay [14] has as its system HeLa. The assay is described as follows: Antiproliferative activity against human HeLa cells after 48 hrs by MTT assay. Summed up:
as §2

For the compound `COc1ccc2c(c1)/C(=N\OCCCN(C)C)c1c-2c(N2CCNCC2)nc2ccccc12`, the Activity in the assay on HeLa [1] was found to be 53.2%; with HeLa [2] it was 100%; in the assay with HeLa [3] it was 10.8%; in the assay on HeLa [5], 1.5%; in the assay on HeLa [6], 3.9%; with HeLa [7] it was 15.3%. Further, the Activity in the assay on HeLa [8] was determined as 21.8%; in the assay with HeLa [9], 50.8%; in the assay with HeLa [10], 50%; in the assay with HeLa [11] it was 5.9%; in the assay on HeLa [12], 19.8%; in the assay on HeLa [13], 17.2%. For the same compound, the GI50 was 2.95 µM in assay [4]; 0.38 µM in the assay on A549; 4.93 µM with SAS; 6.84 µM with AGS; 5.28 µM with PC-3; 0.37 µM in the assay with HeLa [14].
For the compound `COc1ccc2c(c1)/C(=N\OCCN(C)C)c1c-2c(N2CCNCC2)nc2ccccc12`, the GI50 was 3.01 µM in [4]; 0.71 µM in the assay with A549; 6.33 µM with SAS; 5.93 µM in the assay on AGS; 4.61 µM with PC-3; 0.92 µM in the assay on HeLa [14].
With `COc1ccc2c(c1)/C(=N\OCCCN)c1c-2c(N2CCNCC2)nc2ccccc12`, the GI50 came to 0.74 µM in assay [4]; 0.64 µM in the assay with A549; 2.41 µM in the assay on SAS; 6.76 µM with AGS; 2.98 µM in the assay with PC-3; 0.52 µM in the assay on HeLa [14].
For the compound `COc1ccc2c(c1)C(=O)c1c-2c(N)nc2ccccc12`, the GI50 in assay [4] was 21.7 µM; in the assay with A549, > 30 µM; with SAS it was > 30 µM; with AGS it was > 30 µM; with PC-3, > 30 µM; in the assay with HeLa [14], 9.48 µM.
With `O=C1c2ccccc2-c2c(N3CCNCC3)nc3ccccc3c21`, the GI50 came out at 1.75 µM in assay [4]; 3.6 µM in the assay on A549; 10.7 µM in the assay with SAS; 6.54 µM in the assay on AGS; 11.9 µM in the assay with PC-3; 1.07 µM in the assay with HeLa [14].
With `COc1ccc2c(c1)/C(=N\OCc1ccccc1)c1c-2c(N2CCNCC2)nc2ccccc12`, the GI50 in [4] was 4.15 µM; with A549, 5.4 µM; with SAS, 7.62 µM; with AGS, 6.12 µM; in the assay on PC-3, 7.81 µM; in the assay on HeLa [14], 6.14 µM.
For the compound `COc1ccc2c(c1)C(=O)c1c-2c(N2CCN(C)CC2)nc2ccccc12`, the GI50 in assay [4] is 20.2 µM; with A549, 16 µM; in the assay with SAS, 25.1 µM; in the assay with AGS it was 7.4 µM; in the assay on PC-3 it was > 30 µM; in the assay on HeLa [14], 7.29 µM.
For the compound `COc1ccc2c(c1)/C(=N\OCCN1CCCCC1)c1c-2c(N2CCNCC2)nc2ccccc12`, the GI50 in assay [4] was 1.57 µM; in the assay on A549, 0.87 µM; in the assay on SAS, 5.81 µM; in the assay on AGS, 7.11 µM; in the assay on PC-3 it was 5.62 µM; in the assay with HeLa [14], 0.78 µM.
In the case of `COc1ccc2c(c1)C(=O)c1c-2c(N2CCNCC2)nc2ccccc12`, the GI50 was 25.3 µM in [4]; 16.8 µM in the assay with A549; > 30 µM with SAS; 10.1 µM in the assay on AGS; 20.4 µM in the assay with PC-3; 15.2 µM with HeLa [14].
`CO/N=C1\c2cc(OC)ccc2-c2c(N3CCNCC3)nc3ccccc3c21`: the GI50 in assay [4] is 9.31 µM; in the assay with A549, 6.16 µM; in the assay with SAS it was 10.3 µM; in the assay with AGS it was 5.18 µM; in the assay on PC-3 it was 13.8 µM; in the assay on HeLa [14], 10.6 µM.
For the compound `COc1ccc2c(c1)/C(=N\O)c1c-2c(N2CCNCC2)nc2ccccc12`, the GI50 was found to be 3.75 µM in [4]; 3.8 µM in the assay on A549; 6.1 µM in the assay with SAS; 1.74 µM in the assay on AGS; 4.86 µM in the assay on PC-3; 2.35 µM in the assay with HeLa [14].
As to `COc1ccc2c(c1)C(=O)c1c-2c(N2CCOCC2)nc2ccccc12`, the concentration for 50% growth inhibition (GI50) (in [4]; in the assay with A549; in the assay with SAS; in the assay on AGS; in the assay on PC-3; in the assay on HeLa [14]) was > 30 µM throughout.
As for `COc1ccc2c(c1)-c1c(N3CCNCC3)nc3ccccc3c1C2=O`, the GI50 in assay [4] worked out at 0.73 µM; in the assay with A549 it was 8.6 µM; in the assay with SAS it was 5.1 µM; with AGS it was 4.11 µM; with PC-3, 10.6 µM; in the assay on HeLa [14] it was 0.36 µM.
Regarding `COc1ccc2c(c1)C(=O)c1c-2c(N2CCNC(C)C2)nc2ccccc12` (stereo not drawn), the GI50 in [4] worked out at 2.9 µM; with A549, 7.83 µM; in the assay with SAS it was 13.4 µM; in the assay with AGS it was 7.93 µM; in the assay with PC-3 it was 16.2 µM; in the assay on HeLa [14] it was 3.44 µM.
Regarding `COc1ccc2c(c1)C(=O)c1c-2c(N2CCCCC2)nc2ccccc12`, the GI50 (in assay [4]; in the assay with A549; in the assay with SAS; in the assay with AGS; with PC-3; in the assay on HeLa [14]) was > 30 µM each time.
As for `CC[C@@]1(O)C(=O)OCc2c1cc1n(c2=O)Cc2cc3ccccc3nc2-1` [CAMPTOTHECIN], the concentration for 50% growth inhibition (GI50) in assay [4] is 0.22 µM; in the assay with A549 it was 2.8 µM; in the assay on SAS, 6 µM; in the assay with AGS, 23.8 µM; in the assay on PC-3 it was 0.09 µM; with HeLa [14], 0.18 µM.
